Experimental data from ChEMBL document CHEMBL3045496, “Antifeedant activity of ethanolic extract from Flourensia oolepis and isolation of pinocembrin as its active principle compound” (2009).
Calls of active or inactive are those of the source. The rule behind the calls is not given here.

Tests used:
[1] = tested on: Spodoptera litura; experiment: Antifeedant activity against third-instar Spodoptera litura assessed per cm2 leaf disk; format: functional
[2] = tested on: Epilachna; experiment: Antifeedant activity against third-instar Epilachna paenulata measured assessed per cm2 leaf disk; format: functional
[3] = tested on: Epilachna; experiment: Antifeedant activity against third-instar Epilachna paenulata measured assessed per cm2 leaf disk after 24 hr by leaf disk choice test; format: functional
Procedure, shortened: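 Two Cucurbita maxima seedling cotyledons in a Petri dish under a glass disk with two 1 cm2 holes: one solvent-treated, one solvent-control. A single larva is placed equidistant between them and feeds for 24 h. Area eaten is estimated visually by quarters, always by the same operator. AI% = [1−(T/C)]×100; means of 10 replicates.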

[4] = tested on: Xanthogaleruca luteola; experiment: Antifeedant activity against adult Xanthogaleruca luteola assessed per cm2 leaf disk after 24 hr by leaf-disk choice test
[5] = tested on: Epilachna; experiment: Antifeedant activity against third-instar Epilachna paenulata measured at 1 ug/cm2 leaf disk after 24 hr by leaf disk choice test relative to control; format: functional
[6] = tested on: Xanthogaleruca luteola; experiment: Antifeedant activity against adult Xanthogaleruca luteola measured at 1 ug/cm2 leaf disk after 24 hr by leaf-disk choice test relative to control
[7] = tested on: Epilachna; experiment: Antifeedant activity against third-instar Epilachna paenulata measured at 50 ug/cm2 leaf disk after 24 hr by leaf-disk choice test relative to control; format: functional
[8] = tested on: Spodoptera frugiperda; experiment: Antifeedant activity against third-instar Spodoptera frugiperda (fall armyworm) measured at 50 ug/cm2 leaf disk after 3 to 4 hr by leaf-disk choice test relative to control; format: functional
Procedure, shortened: (§1)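 Two-choice leaf-disk assay with third-instar larvae collected in the field and kept on pumpkin for 2–3 days beforehand. Treated and solvent-control 1 cm2 disks of C. maxima cotyledon are offered together, and the area of each consumed (0–100%) is scored visually by quarters by the same operator. AI% = [1−(T/C)]×100; means of 10 replicates.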

[9] = tested on: Spodoptera frugiperda; experiment: Antifeedant activity against third-instar Spodoptera frugiperda (fall armyworm) measured at 100 ug/cm2 leaf disk after 3 to 4 hr by leaf-disk choice test relative to control; format: functional; procedure, shortened: as §1
[10] = tested on: Xanthogaleruca luteola; experiment: Antifeedant activity against adult Xanthogaleruca luteola measured at 50 ug/cm2 leaf disk after 24 hr by leaf-disk choice test relative to control
[11] = tested on: Epilachna; experiment: Antifeedant activity against third-instar Epilachna paenulata measured at 5 ug/cm2 leaf disk after 24 hr by leaf-disk choice test relative to control; format: functional
[12] = tested on: Epilachna; experiment: Antifeedant activity against third-instar Epilachna paenulata measured at 10 ug/cm2 leaf disk after 24 hr by leaf-disk choice test relative to control; format: functional
[13] = tested on: Xanthogaleruca luteola; experiment: Antifeedant activity against adult Xanthogaleruca luteola measured at 5 ug/cm2 leaf disk after 24 hr by leaf-disk choice test relative to control
[14] = tested on: Spodoptera frugiperda; experiment: Antifeedant activity against third-instar Spodoptera frugiperda (fall armyworm) assessed per cm2 leaf disk after 3 to 4 hr by leaf-disk choice test; format: functional
[15] = tested on: Spodoptera frugiperda; experiment: Antifeedant activity against third-instar Spodoptera frugiperda (fall armyworm) measured at 10 ug/cm2 leaf disk after 3 to 4 hr by leaf-disk choice test relative to control; format: functional; procedure, shortened: as §1
[16] = tested on: Xanthogaleruca luteola; experiment: Antifeedant activity against adult Xanthogaleruca luteola measured at 10 ug/cm2 leaf disk after 24 hr by leaf-disk choice test relative to control
[17] = tested on: Xanthogaleruca luteola; experiment: Antifeedant activity against adult Xanthogaleruca luteola measured at 100 ug/cm2 leaf disk after 24 hr by leaf-disk choice test relative to control
[18] = tested on: Epilachna; experiment: Antifeedant activity against third-instar Epilachna paenulata measured at 100 ug/cm2 leaf disk after 24 hr by leaf-disk choice test relative to control; format: functional
[19] = tested on: Spodoptera frugiperda; experiment: Antifeedant activity against third-instar Spodoptera frugiperda (fall armyworm) measured at 5 ug/cm2 leaf disk after 3 to 4 hr by leaf-disk choice test relative to control; format: functional; procedure, shortened: as §1

Question: How did the ED50 [1] turn out when COc1c(OC)c(O)c2c(=O)c(OC)c(-c3ccccc3)oc2c1OC was run?
Answer: Its ED50 is 7.16 µg.

Question: How did the ED50 [1] turn out when COc1ccc(-c2oc3c(OC)c(OC)c(OC)c(O)c3c(=O)c2OC)cc1 [5-HYDROXYAURANETIN] was run?
Answer: The ED50 was 42.8 µg.

Question: How did the ED50 [2] turn out when C[C@@H]1CC[C@H]2[C@@H](C)C(=O)O[C@@H]3O[C@@]4(C)CC[C@@H]1[C@]32OO4 [ARTEMISININ] was run?
Answer: Its ED50 is 14.7 µg.

Question: Which ED50 [3] does the source give for C/C=C(\C)C(=O)O[C@H]1C[C@@H](OC(C)=O)[C@@]2(C(=O)OC)CO[C@H]3[C@@H](O)[C@@](C)([C@]45O[C@@]4(C)[C@@H]4C[C@H]5O[C@@H]5OC=C[C@@]54O)[C@H]4[C@]1(CO[C@]4(O)C(=O)OC)[C@@H]32 [AZADIRACHTIN A] here?
Answer: Its ED50 is 0.59 µg.

Question: Which ED50 [3] does the source give for Oc1cc(O)c2c(c1)OC(c1ccc(O)c(O)c1)C(O)C2 (configuration not stated) [CATECHIN] here?
Answer: Its ED50 is 47.6 µg.

Question: And the ED50 [4]?
Answer: Its ED50 is 50.22 µg.

Question: For O=c1cc(-c2ccccc2)oc2cc(O)cc(O)c12 [CHRYSIN], which ED50 [1] is on record?
Answer: The ED50 was 635 µg.

Question: Which ED50 [1] does the source give for O=c1cc(-c2ccccc2)oc2ccccc12 [FLAVONE] here?
Answer: Its ED50 is 24.6 µg.

Question: For CC(=O)O[C@@H]1C[C@H](O)[C@@]23COC(O)[C@]1(C)[C@@H]2C[C@@H](O)[C@]1(C)[C@@H]3[C@H](O)C(=O)[C@@]2(C)[C@H](c3ccoc3)C[C@H]3O[C@@]312 (some centres not stated) [MELIARTENIN], which ED50 [2] is on record?
Answer: The ED50 was 0.8 µg.

Question: O=C1C[C@@H](c2ccc(O)cc2)Oc2cc(O)cc(O)c21 [NARINGENIN] was tested. Which ED50 [3] did it give?
Answer: Its ED50 is 160.15 µg.

Question: With O=C1C[C@@H](c2ccccc2)Oc2cc(O)cc(O)c21 [PINOCEMBRIN] as the compound, how does the ED50 [3] read?
Answer: The ED50 was 7.98 µg.

Question: What about the AFI [5] of the same compound?
Answer: The AFI was 12%.

Question: And the AFI [6]?
Answer: Its AFI is 0%.

Question: And the AFI [7]?
Answer: Its AFI is 90%.

Question: And the AFI [8]?
Answer: The AFI was 91%.

Question: And the AFI [9]?
Answer: The AFI was 92%.

Question: What about the AFI [10] of the same compound?
Answer: Its AFI is 94%.

Question: And the AFI [11]?
Answer: The AFI was 21%.

Question: What about the AFI [12] of the same compound?
Answer: Its AFI is 62%.

Question: What about the AFI [13] of the same compound?
Answer: The AFI was 62%.

Question: What about the ED50 [14] of the same compound?
Answer: Its ED50 is 8.86 µg.

Question: What about the AFI [15] of the same compound?
Answer: The AFI was 70%.

Question: And the AFI [16]?
Answer: Its AFI is 62%.

Question: What about the ED50 [4] of the same compound?
Answer: Its ED50 is 6.13 µg.

Question: And the AFI [17]?
Answer: Its AFI is 98%.

Question: And the AFI [18]?
Answer: Its AFI is 99.1%.

Question: What about the AFI [19] of the same compound?
Answer: Its AFI is 21%.

Question: O=c1c(O)c(-c2ccc(O)c(O)c2)oc2cc(O)cc(O)c12 [QUERCETIN] was tested. Which Activity [1] did it give?
Answer: Its Activity is “inactive”.

Question: What about the ED50 [3] of the same compound?
Answer: The ED50 was 9.26 µg.

Question: What about the ED50 [4] of the same compound?
Answer: The ED50 was 178.52 µg.

Question: With C=C(C)[C@H]1Cc2c(ccc3c2O[C@@H]2COc4cc(OC)c(OC)cc4[C@@H]2C3=O)O1 [ROTENONE] as the compound, how does the ED50 [1] read?
Answer: The ED50 was 59.1 µg.

Question: For CC(=O)O[C@@H]1C[C@H](O)[C@@]23CO[C@@H](O)[C@]1(C)[C@@H]2C[C@@H](O)[C@]1(C)[C@@H]3C(=O)[C@H](OC(C)=O)[C@@]2(C)[C@H](c3ccoc3)C[C@H]3O[C@]321 [TOOSENDANIN], which ED50 [2] is on record?
Answer: The ED50 was 3.69 µg.
